Reference: ChEMBL document CHEMBL1125710, “Structure/activity and molecular modeling studies of the lophotoxin family of irreversible nicotinic receptor antagonists” (J Med Chem, 1991)
Several values for one entry are separate records, joined by “and”; a condition that tells them apart may be missing. Equal values may be shown once. Activity calls are given as the source filed them. The calls are words filed in the database; no cut-off is given here.

What was measured:
[1] = target: Acetylcholine receptor (Torpedo californica) (UniProt P02710+P02712+P02718+P02714); experiment: In vitro ability to inhibit the binding of [125I]alpha-bungarotoxin to nicotinic acetylcholine receptor on membranes prepared from the electric organs of Torpedo californica; Not active; details: Tetronarce californica
Method in brief: (§1)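 Torpedo californica electric-organ membranes (ca. 1.0 pmol α-toxin sites) in 10 mM sodium phosphate pH 7.4 with 1.0 mM EDTA and 1.0 mM EGTA. Analogue in DMSO reacted 2 or 16 h at 23 °C, then 2-5-fold molar excess [125I]-α-bungarotoxin for 60 min. Duplicate aliquots filtered on DE81, washed, gamma-counted. Apparent EC50 is 50% inhibition of specific binding.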

Acetylcholine receptor [2] = target: T1, Acetylcholine receptor (Torpedo californica, UniProt P02710+P02712+P02714+P02718); experiment: In vitro inhibition of [125I]alpha-bungarotoxin binding to nicotinic acetylcholine receptor of Torpedo californica electric organ membranes; format: tissue-based, Tetronarce californica; method in brief: as §1
T1 sequence (P02710 whole entry): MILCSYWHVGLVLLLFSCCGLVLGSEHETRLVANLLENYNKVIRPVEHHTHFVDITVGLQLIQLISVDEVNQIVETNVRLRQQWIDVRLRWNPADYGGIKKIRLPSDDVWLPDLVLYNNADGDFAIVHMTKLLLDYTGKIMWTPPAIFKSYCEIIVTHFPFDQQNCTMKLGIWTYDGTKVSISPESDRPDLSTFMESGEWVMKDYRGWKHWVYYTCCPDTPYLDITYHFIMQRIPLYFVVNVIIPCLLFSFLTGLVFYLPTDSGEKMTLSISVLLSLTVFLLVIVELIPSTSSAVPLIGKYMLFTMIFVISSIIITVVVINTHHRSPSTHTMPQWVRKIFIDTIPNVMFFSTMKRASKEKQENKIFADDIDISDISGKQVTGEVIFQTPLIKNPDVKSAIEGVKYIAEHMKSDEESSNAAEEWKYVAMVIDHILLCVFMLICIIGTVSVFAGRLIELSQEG
T1 sequence (P02712 whole entry): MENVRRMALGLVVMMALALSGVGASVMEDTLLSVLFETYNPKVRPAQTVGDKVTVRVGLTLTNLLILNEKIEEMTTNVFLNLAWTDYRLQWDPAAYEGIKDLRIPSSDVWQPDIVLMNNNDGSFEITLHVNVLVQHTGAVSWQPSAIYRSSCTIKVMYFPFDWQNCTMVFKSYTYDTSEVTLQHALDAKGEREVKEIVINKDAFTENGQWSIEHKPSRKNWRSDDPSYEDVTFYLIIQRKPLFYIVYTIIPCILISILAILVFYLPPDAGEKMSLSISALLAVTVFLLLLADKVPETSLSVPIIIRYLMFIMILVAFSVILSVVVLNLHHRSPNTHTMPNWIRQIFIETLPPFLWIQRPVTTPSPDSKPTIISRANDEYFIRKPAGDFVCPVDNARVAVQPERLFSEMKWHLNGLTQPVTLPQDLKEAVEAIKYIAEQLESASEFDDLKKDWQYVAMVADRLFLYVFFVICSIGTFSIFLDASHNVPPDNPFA
T1 sequence (P02718 whole entry): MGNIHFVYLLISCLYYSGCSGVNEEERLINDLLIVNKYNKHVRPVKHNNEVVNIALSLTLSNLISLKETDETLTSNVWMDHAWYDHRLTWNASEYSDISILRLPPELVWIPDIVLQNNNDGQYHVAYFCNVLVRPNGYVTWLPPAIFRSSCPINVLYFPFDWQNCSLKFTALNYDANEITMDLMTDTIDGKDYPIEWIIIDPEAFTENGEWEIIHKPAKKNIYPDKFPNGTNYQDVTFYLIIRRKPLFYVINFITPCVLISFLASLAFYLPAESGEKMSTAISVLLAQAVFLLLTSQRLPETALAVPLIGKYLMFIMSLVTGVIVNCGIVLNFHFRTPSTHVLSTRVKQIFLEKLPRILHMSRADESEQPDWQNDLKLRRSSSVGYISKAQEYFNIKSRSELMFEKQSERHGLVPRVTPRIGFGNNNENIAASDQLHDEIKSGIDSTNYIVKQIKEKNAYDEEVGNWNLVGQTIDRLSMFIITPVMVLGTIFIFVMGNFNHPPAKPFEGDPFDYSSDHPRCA
T1 sequence (P02714 whole entry): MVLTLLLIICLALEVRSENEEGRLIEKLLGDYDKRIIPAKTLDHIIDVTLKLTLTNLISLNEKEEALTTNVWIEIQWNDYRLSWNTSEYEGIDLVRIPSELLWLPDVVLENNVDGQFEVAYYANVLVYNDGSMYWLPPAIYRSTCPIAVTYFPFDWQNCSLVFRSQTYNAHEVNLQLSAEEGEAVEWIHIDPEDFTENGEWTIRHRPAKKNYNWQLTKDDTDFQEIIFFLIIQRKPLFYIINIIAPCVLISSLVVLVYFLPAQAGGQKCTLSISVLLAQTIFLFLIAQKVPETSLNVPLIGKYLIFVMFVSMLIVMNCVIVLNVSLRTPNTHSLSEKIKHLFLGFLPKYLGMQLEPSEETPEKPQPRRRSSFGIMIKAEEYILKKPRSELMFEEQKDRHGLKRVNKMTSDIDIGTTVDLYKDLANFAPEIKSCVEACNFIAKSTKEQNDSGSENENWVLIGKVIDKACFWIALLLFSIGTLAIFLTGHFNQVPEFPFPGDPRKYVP

Acetylcholine receptor [3] = target: T1, Acetylcholine receptor; experiment: In vitro ability to inhibit the binding of [125I]-alpha-bungarotoxin to nicotinic acetylcholine receptor on membranes prepared from the electric organs of Torpedo californica; format: tissue-based, Tetronarce californica, Electric organ; method in brief: as §1
Acetylcholine receptor [4] = target: T1, Acetylcholine receptor; experiment: In vitro ability to inhibit the binding of [125I]alpha-bungarotoxin to Nicotinic acetylcholine receptor on membranes prepared from the electric organs of Torpedo californica; format: tissue-based, Tetronarce californica, Electric organ; method in brief: as §1

Row | SMILES | Log EC50 [1] | EC50 (Acetylcholine receptor [2]) | also measured
1 | COC(=O)c1cc2oc1C[C@@H](C(C)C)CCC1C[C@@H](C[C@](C)(O)C2)OC1=O | inactive | – | –
2 | C=C(C)[C@H]1CCC2=C[C@@H](C/C(C)=C/C3=CC(C(=O)OC)=C(C1)O3)OC2=O | inactive | – | –
3 | C=C(C)[C@H]1CC2O[C@@](O)(/C(C)=C\C(=O)/C=C(/C)C[C@H]3OC(=O)[C@@]24O[C@H]34)[C@@H]1OC(C)=O | inactive | – | –
4 | C=C(CO)[C@H]1C[C@H](O)[C@@]23O[C@@H]2[C@@H](CC2(C)O[C@H]2C2=CC(C)=C(O2)[C@@H]1OC(C)=O)OC3O (single isomer, unassigned) | inactive | – | –
5 | C=C(C(=O)OC)[C@H]1C[C@H](OC(C)=O)C2=C[C@@H](C[C@]3(C)O[C@H]3C3=CC(C)=C(O3)[C@@H]1OC(C)=O)OC2=O | – | 7.41 µM | –
6 | CC(=O)O[C@H]1C[C@H](C2(C)CO2)[C@@H](OC(C)=O)C2=C(C)C=C(O2)[C@@H]2O[C@@]2(C)C[C@@H]2C=C1C(=O)O2 (stereo partly drawn) | – | 12 µM | –
7 | C=C(CO)[C@H]1C[C@H](OC(C)=O)[C@@]23O[C@@H]2[C@@H](CC2(C)O[C@H]2C2=CC(C)=C(O2)[C@@H]1O)OC3=O (single isomer, unassigned) | – | 81.3 µM | –
8 | C=C(C)[C@@H]1CC2=C(C(=O)OC)C=C(O2)[C@@H]2O[C@@]2(C)C[C@@H]2C=C(C(=O)O2)[C@@H](OC(C)=O)C1 [ACETOXYPUKALIDE] | – | 91.2 µM | –
9 | C=C(C=O)[C@@H]1CC2=C(C(=O)OC)C=C(O2)[C@@H]2O[C@@]2(C)C[C@H]2OC(=O)[C@@]3(O[C@H]23)[C@@H](OC(C)=O)C1 | – | 105 µM | –
10 | C=C(C)[C@H]1C[C@H](OC(C)=O)C2=C[C@@H](C[C@]3(C)O[C@H]3C3=CC(C)=C(O3)[C@@H]1OC(C)=O)OC2=O | – | 14.5 µM | –
11 | C=C(C)[C@H]1CCC2=C[C@@H](C[C@]3(C)O[C@H]3C3=CC(C=O)=C(C1)O3)OC2=O | inactive | – | –
12 | CC(=O)O[C@H]1C[C@H](C2(C)CO2)[C@@H](OC(C)=O)C2=C(C)C=C(O2)[C@@H]2O[C@@]2(C)C[C@H]2OC(=O)[C@@]13O[C@H]23 (stereo partly drawn) | – | 25.1 µM | –
13 | C=C(CO)[C@H]1C[C@H](OC(C)=O)[C@@]23O[C@@H]2[C@@H](C[C@]2(C)O[C@H]2C2=CC(C)=C(O2)[C@@H]1OC(C)=O)OC3=O | – | 2.09 µM | –
14 | C=C(CO)[C@H]1C[C@H](O)[C@@]23O[C@@H]2[C@@H](C[C@]2(C)O[C@H]2C2=CC(C)=C(O2)[C@@H]1OC(C)=O)OC3=O | – | 25.7 µM | –
15 | COc1cc2c3cc1Oc1cc(ccc1O)C[C@@H]1c4c(cc(OC)c(O)c4Oc4ccc(cc4)C[C@@H]3N(C)CC2)CC[N+]1(C)C | – | – | EC50 (Acetylcholine receptor [3]): 3200 µM
16 | C=C(C(=O)OC)[C@H]1CC2O[C@@](O)(/C(C)=C\C(=O)/C=C(/C)C[C@H]3OC(=O)[C@@]24O[C@H]34)[C@@H]1OC(C)=O | inactive | – | –
17 | C=C(C)[C@H]1C[C@H](OC(C)=O)[C@@]23O[C@@H]2[C@@H](C[C@](C)(O)/C=C2/C=C(C=O)C(OCC)(C1)O2)OC3=O | inactive | – | –
18 | C=C(CO)[C@H]1C[C@H](OC(C)=O)[C@@]23O[C@@H]2[C@@H](CC2(C)O[C@H]2C2=CC(C)=C(O2)[C@@H]1OC(C)=O)OC3O (single isomer, unassigned) | inactive | – | –
19 | C=C(C)[C@H]1CCC2=C[C@@H](C[C@]3(C)O[C@H]3C3=CC(C(=O)OC)=C(C1)O3)OC2=O | inactive | – | –
20 | C=C(C)[C@@H]1CC2=C(CO)C=C(O2)[C@@H]2O[C@@]2(C)C[C@H]2OC(=O)[C@@]3(O[C@H]23)[C@@H](OC(C)=O)C1 | – | 44.7 µM | –
21 | C=C(C=O)[C@H]1C[C@H](OC(C)=O)[C@@]23O[C@@H]2[C@@H](C[C@]2(C)O[C@H]2C2=CC(C)=C(O2)[C@@H]1OC(C)=O)OC3=O | – | – | EC50 (Acetylcholine receptor [4]): 2.88 µM and 9.33 µM
22 | C=C(C)[C@@H]1CC2=C(C=O)C=C(O2)[C@@H]2O[C@@]2(C)C[C@@H]2C=C(C(=O)O2)[C@@H](OC(C)=O)C1 [DEOXYLOPHOTOXIN] | – | 115 µM | –
23 | C=C(C)[C@@H]1CC2=C(C(=O)OC)C=C(O2)[C@@H]2O[C@@]2(C)C[C@H]2OC(=O)[C@@]3(O[C@H]23)[C@@H](OC(C)=O)C1 | – | 126 µM | –
